We go through 24 molecules from ChEMBL document CHEMBL1134389, “Mapping and fitting the peripheral benzodiazepine receptor binding site by carboxamide derivatives. Comparison of different approaches to quantitative ligand-receptor interaction modeling” (J Med Chem, 2001).

For the experiment, the target named is Translocator protein (Rattus norvegicus, UniProt P16257). Briefly: Test in vitro, for potential ability to displace [3H]1 from PBR in rat brain cortex. In kind it is tissue-based. A digest of the protocol:
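Rat cortical membranes homogenized in ice-cold PBS (50 mM, pH 7.4) with 100 mM NaCl, spun at 1000g, then pellet washed three times at 50000g and resuspended in PBS. Assay stopped by GF/B filtration, counted by liquid scintillation. IC50 fitted from six displacer concentrations, triplicate.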

Sequence of Translocator protein (P16257 whole entry, looked up): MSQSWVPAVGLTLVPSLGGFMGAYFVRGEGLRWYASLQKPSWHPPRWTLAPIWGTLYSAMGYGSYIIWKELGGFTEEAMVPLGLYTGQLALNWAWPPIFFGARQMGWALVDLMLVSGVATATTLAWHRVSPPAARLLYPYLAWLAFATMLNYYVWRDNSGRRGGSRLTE

For `Cc1nc2ccccc2c(-c2ccccc2)c1C(=O)N(C)c1ccccc1`, the IC50 (usually the concentration at which inhibition is half-maximal) was greater than 10000 nM.

As for `CCCN(CCC)C(=O)c1ccccc1CN(CC)Cc1ccccc1`, the IC50 is 8870 nM.

Molecule `Cc1ccc(CN2Cc3nc4ccccc4c(-c4ccccc4)c3C2=O)cc1` displayed an IC50 of 410 nM. For `CCCN(CCC)C(=O)c1c(C)nc2ccccc2c1-c1ccccc1` the value was greater than 10000 nM. Next, `CCN(CC)C(=O)c1cc(-c2ccccc2)c2ccccc2c1`: 5 nM; `CCN(Cc1ccccc1)Cc1ccccc1C(=O)N(CC)CC`: 8210 nM; `CCN(Cc1ccccc1)Cc1nc2ccccc2c(-c2ccccc2)c1C(=O)NCc1ccccc1`: 2900 nM. Next, `CCOC(=O)c1c(N(CC)Cc2ccccc2)nc2ccccc2c1-c1ccccc1`: 540 nM; `CCN(Cc1ccccc1)Cc1nc2ccccc2c(-c2ccccc2)c1C(=O)N(CC)CC`: 373 nM. Consider `CCN(Cc1ccccc1)Cc1cc(-c2ccccc2)c2ccccc2n1`, for which the IC50 worked out at 3400 nM.

`O=C1c2c(nc3ccccc3c2-c2ccccc2)CN1Cc1ccc(Cl)cc1` registered an IC50 of 210 nM. For `CCN(Cc1ccccc1)Cc1nc2ccccc2c(-c2ccccc2)c1C(=O)N(C)c1ccccc1` the value was 1320 nM. For `CCN(CC)C(=O)c1c(C)nc2ccccc2c1-c1ccccc1` the value was greater than 10000 nM; for `CCN(CC)C(=O)c1cc(-c2ccccc2)c2ccccc2n1`, 27 nM.

Take `CCCN(CCC)C(=O)c1c(CN(CC)Cc2ccccc2)nc2ccccc2c1-c1ccccc1`: the IC50 amounted to 456 nM. Regarding `CCCNC(=O)c1c(CN(CC)Cc2ccccc2)nc2ccccc2c1-c1ccccc1`, the IC50 was found to be 872 nM. For `CCOC(=O)c1c(CN(CC)Cc2ccccc2)nc2ccccc2c1-c1ccccc1` the value was 700 nM; for `CCOC(=O)c1c(Cl)nc2ccccc2c1-c1ccccc1`, 3700 nM. For `CCOC(=O)c1c(CN2CCc3ccccc3C2)nc2ccccc2c1-c1ccccc1` the value was 1190 nM; for `CCN(Cc1ccccc1)Cc1nc2ccccc2c(-c2ccccc2)c1C(=O)N(C)C`, 229 nM. On to `CCN(Cc1ccccc1)Cc1ccccc1C(=O)N(C)c1ccccc1`, for which the IC50 is greater than 10000 nM. Next, `CCN(Cc1ccccc1)Cc1ccccc1C(=O)N(C)C`: greater than 10000 nM. The molecule `CCN(Cc1ccccc1)Cc1nc2ccccc2c(-c2ccccc2)c1C(=O)N(C)c1ccc(Cl)cc1` yielded an IC50 of 2480 nM. Take `CCN(Cc1ccccc1)Cc1c(C(=O)N(CC)CC)nc2ccccc2c1-c1ccccc1`: the IC50 was determined as 4.1 nM.
